Experimental data from ChEMBL document CHEMBL4513216, “Probing the Open Global Health Chemical Diversity Library for Multistage-Active Starting Points for Next-Generation Antimalarials” (ACS Infect Dis, 2020).

Experiment: Toxicity liver stage against HepG2, at 10uM
Assay type: cell-based
Set-up: test concentration 10 uM, cell line HepG2-A16-CD81EGFP
Details: human, HepG2-A16-CD81EGFP cells; read-out: INHIBITION
Summary of the method: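 Uninfected HepG2-A16-CD81EGFP cells, 3 × 10^3 per well, 1536-well, plated on prespotted compound at 10 μM final, parasite-free screening media added to match infected plates; puromycin 10 μM positive, DMSO 0.5% negative; run in parallel with 48 h PbLuc assay at 37 °C, 5% CO2; viability by CellTiter-Glo luminescence, normalized to controls.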

In the case of `O=C(NC[C@H]1OC[C@@H](NC2COC2)[C@@H]1O)C1CCCC1`, the cytotoxicity at 10 µM is reported as -3.11%.
With `Cn1cc(CN2C[C@@H](F)[C@@H](OCc3nc4cnccc4[nH]3)C2)cn1` the cytotoxicity at 10 µM was 6.88%.
With `COc1ccc(OC)c(NC(=O)c2c(C)cn(C)c2CC(=O)O)c1` the cytotoxicity at 10 µM was -1.52%.
Work on `COC1CN(C(=O)C2CC2)CCC(=O)N(C)c2ccccc21` (configuration not stated) yielded a cytotoxicity at 10 µM of -8.67%.
Work on `COCC(=O)N(Cc1ccc2[nH]ccc2c1)C1CC1` yielded a cytotoxicity at 10 µM of -2.46%.
For `Cn1cc(CN2C[C@@H](N3CCCC3=O)[C@H]3OCCC[C@H]32)cn1`, the cytotoxicity at 10 µM was 8.92%.
`CCS(=O)(=O)N1CCc2nnc(CN(C)C(C)C)n2CC1` showed a cytotoxicity at 10 µM of 0.872%.
With `CC(C)CN1C(=O)CO[C@@H]2CN(C(=O)N(C)C)C[C@H]21` the cytotoxicity at 10 µM was 0.657%.
Compound `CC(C)CN1C(=O)CO[C@@H]2CN(C(=O)N3CCOCC3)C[C@H]21` has a cytotoxicity at 10 µM of -1.68%.
`Cc1cccc(CN2CCCC3(CCN(c4cccnc4)C3=O)C2)n1` (configuration not stated) showed a cytotoxicity at 10 µM of -1.34%.
Compound `COCC(=O)N1CC[C@@H]2CN(Cc3ccccc3)S(=O)(=O)[C@@H]2CC1` has a cytotoxicity at 10 µM of -0.733%.
In the case of `OCc1nnn2c1CN(Cc1cccnc1)CCC2`, the cytotoxicity at 10 µM is reported as 10.1%.
Compound `CCC1=N[C@@]2(CC[C@@H]3CN(CC(=O)N(C)C)C[C@@H]32)C(=O)N1CC(C)C` has a cytotoxicity at 10 µM of 8.18%.
`COc1ncccc1CN1C[C@@H]2COC[C@]2(CNC(=O)c2ccno2)C1` showed a cytotoxicity at 10 µM of 8.07%.
Compound `O=c1c2ccccc2nc2n1CCN(Cc1cccs1)CC2` has a cytotoxicity at 10 µM of 2.39%.
For `CCN(Cc1ccc(CN(C)C)cc1)C(=O)c1ccncc1O`, the cytotoxicity at 10 µM was -7.19%.
In the case of `CCN(CC)S(=O)(=O)c1cc(NC(=O)CCc2cscn2)ccc1C`, the cytotoxicity at 10 µM is reported as -0.25%.
`CC(=O)N1CCCN(CCCSc2ccccc2Cl)CC1` showed a cytotoxicity at 10 µM of 0.269%.
For `CNS(=O)(=O)CC(=O)NCc1cc2c(s1)CCCCC2`, the cytotoxicity at 10 µM was 2.42%.
`CCc1noc(C(C)Sc2nnc(C3CC3)n2CC(N)=O)n1` (configuration not stated) showed a cytotoxicity at 10 µM of -148%.
Compound `Cn1c(CN2CCC(N3CCNC3=O)CC2)cc(=O)n(C)c1=O` has a cytotoxicity at 10 µM of -2.03%.
`COCCn1cc(C(=O)N2CCCC2c2cc(C)on2)c2ccccc21` (configuration not stated) showed a cytotoxicity at 10 µM of 6.35%.
`O=C(NC1CCN(c2cccc(C(F)(F)F)n2)CC1)C1CC1` gave a cytotoxicity at 10 µM of -0.432%.
`N#CCCCn1nnc(C2(NC(=O)c3ccccc3)CCCC2)n1` gave a cytotoxicity at 10 µM of 13.6%.
Compound `CC(C)CS(=O)(=O)CC(=O)N1CCCC1c1noc(C2CC2)n1` (configuration not stated) has a cytotoxicity at 10 µM of 13.4%.
With `Cc1ccc(-n2nnc(CC(=O)N3CCN(C4CC4)CC3)c2C)cc1` the cytotoxicity at 10 µM was -8.06%.
Work on `CN(C(=O)CN1CCc2nn(C)c(=O)cc2C1)c1nccs1` yielded a cytotoxicity at 10 µM of 10.4%.
With `COc1ccc(CC(=O)NC(CC(=O)O)c2ccc(F)cc2)cc1OC` (configuration not stated) the cytotoxicity at 10 µM was 0.902%.
With `CCc1nc(CCNC(=O)Nc2cc(C(N)=O)sc2C)cs1` the cytotoxicity at 10 µM was 24.6%.
In the case of `CCO[C@@H]1CCN(C(=O)c2ccc[nH]2)[C@@H]1Cc1cnn(C)c1`, the cytotoxicity at 10 µM is reported as 1.44%.
`Cc1nc(C)c(Cc2nc(C3CC3)n[nH]2)c(=O)[nH]1` gave a cytotoxicity at 10 µM of 2.39%.
`NC(=O)CCn1cc(CNCCCc2csc(N)n2)c2ccccc21` showed a cytotoxicity at 10 µM of 3.1%.
In the case of `COCCn1c(=O)n(Cc2ccccc2C)c2cc(C(=O)O)ccc21`, the cytotoxicity at 10 µM is reported as -1.79%.
With `CCc1c(O)nc(SCC(=O)N(CC)CC)n(C(C)CC)c1=O` (configuration not stated) the cytotoxicity at 10 µM was -6.65%.
With `CNS(=O)(=O)c1ccc(CN(C)Cc2nc3ccc(F)cc3[nH]2)cc1` the cytotoxicity at 10 µM was 17.2%.
Work on `Cc1c(C(=O)N[C@H]2CN(CCS(C)(=O)=O)C[C@@H]2C2CC2)cnn1C` yielded a cytotoxicity at 10 µM of 7.02%.
With `Cn1ccnc1NC[C@@H]1CCC[C@@H]2CN(Cc3nccs3)C[C@@H]21` the cytotoxicity at 10 µM was 14%.
With `CS(=O)(=O)N1C[C@@H](Oc2ccccn2)[C@H]2OCCC[C@H]21` the cytotoxicity at 10 µM was 7.78%.
Compound `Cc1nnc(N2C[C@@H]3CCCO[C@@H]3[C@H](N3CCCC3=O)C2)s1` has a cytotoxicity at 10 µM of 17.4%.
In the case of `CCOCC1CN(S(=O)(=O)N(C)C)Cc2cnn(CC)c21` (configuration not stated), the cytotoxicity at 10 µM is reported as 2.26%.
In the case of `Cc1ccc2nc(C3CCN(CC4CC4)CC3)nn2c1`, the cytotoxicity at 10 µM is reported as 0.806%.
In the case of `O=C(NC[C@]12COC[C@H]1CN(Cc1cccnc1)C2)c1ccno1`, the cytotoxicity at 10 µM is reported as 4.35%.
